In the library only some 3.4% were active in any assay of this set; here they are far more common.
SF-1 act – activates the human nuclear receptor SF-1 | Q13285 | AID 522 | 1.9% of 65,000 active | CHO-K1 Gal4-SF-1 LBD luciferase reporter; % increase over DMSO SF-1-specific signal | activation, % at 10 µM;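 active = activation above the mean activation of all tested compounds plus 3 SD, cut at about 50% in these data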
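Material: Transient Gal4-SF-1 LBD reporter, CHO-K1 | Input: 4,000 cells/well | Dosing: One dose, 10 µM compound, 1% DMSO | Incubation: 20 h compound treatment, 37 °C | Detection: SteadyLite luciferase luminescence | Evaluation: Percent activation relative to DMSO median and mock-transfected background | Benchmarks: DMSO-treated SF-1-transfected cells as negative, DMSO-treated mock-transfected cells lacking SF-1 as background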
RORA act – activates the human nuclear receptor RORA; activation, % at 10 µM; AID 560; 1.5% of 65,000 active; CHO-K1 Gal4-RORA LBD luciferase reporter, luminescence; percent increase over mock-subtracted basal signal; P35398;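 active = activation above the mean of all tested compounds plus 3 SD, cut at about 49% in these data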;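 also: 0% = DMSO-treated RORA cells and 100% = added signal equal to DMSO minus mock-transfected cells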
Target sequence (P35398 whole entry, looked up, the tested form may be a part): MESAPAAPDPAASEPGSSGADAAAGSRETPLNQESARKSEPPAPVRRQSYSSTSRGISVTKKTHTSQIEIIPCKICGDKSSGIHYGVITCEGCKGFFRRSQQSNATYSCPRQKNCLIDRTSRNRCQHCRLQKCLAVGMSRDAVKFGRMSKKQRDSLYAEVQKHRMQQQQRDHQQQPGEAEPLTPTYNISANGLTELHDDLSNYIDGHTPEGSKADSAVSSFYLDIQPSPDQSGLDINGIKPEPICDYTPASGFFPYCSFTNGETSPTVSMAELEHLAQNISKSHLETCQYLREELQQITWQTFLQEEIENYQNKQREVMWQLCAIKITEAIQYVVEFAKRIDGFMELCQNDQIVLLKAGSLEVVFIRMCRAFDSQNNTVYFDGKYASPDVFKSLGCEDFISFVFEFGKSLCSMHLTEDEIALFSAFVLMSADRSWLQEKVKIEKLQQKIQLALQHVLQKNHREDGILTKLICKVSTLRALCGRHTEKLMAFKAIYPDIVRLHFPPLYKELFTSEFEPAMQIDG
WNV NS2B-NS3 inh – inhibitors of West Nile virus NS2B-NS3 protease | P06935 | 0.18% of 65,000 active | z-score (no concentration beside the values) | WNV NS2B-NS3 protease, fluorogenic substrate Ex360/Em465; active compounds read low; in the data active = z-score below about -3
ROCK2 inh – blocks human Rho kinase 2 activity. O75116. purified ROCK2, Kinase-Glo ATP depletion luminescence. inhibition, % at 6 µM. 0.35% of 60,000 active;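 active = inhibition above the screen-wide mean inhibition plus 3 SD, cut at about 18% in these data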;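 also: plate controls were DMSO wells for no effect and Y-27632 control wells after no-enzyme background subtraction for full effect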
PKA inh – PKA (human) kinase inhibition; P17612; AID 524; inhibition, % at 6 µM; PKA Kemptide phosphorylation, Kinase-Glo ATP luminescence; 0.1% of 65,000 active;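 active = inhibition above the screen-wide mean inhibition plus 3 SD, cut at about 21% in these data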
JNK3 inh – JNK3 (human) kinase inhibition. purified JNK3 kinase activity, HTS. inhibition, % at 8 µM. 0.61% of 60,000 active; in the data active = inhibition above about 17%;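 also: 0% = DMSO and 100% = reference inhibitor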
* = called active by the depositor; . = no result given.

SMILES	SF-1 act	RORA act	WNV NS2B-NS3 inh	ROCK2 inh	PKA inh	JNK3 inh
Cc1ccc(S(=O)(=O)NC(=O)NCc2ccccn2)cc1	13	9	-0.8	0	1	-6
Cc1ccccc1C(=O)Nc1ccc(Br)cn1	82*	67*	-0.61	2	12	1
CCOC(=O)c1sc2nc(C)cc(C)c2c1NC(=O)c1ccco1	0	-2	-0.75	5	8	6
CCCn1c(SCC(=O)Nc2ccc3c(c2)OCCO3)nnc1-c1ccco1	4	0	-3.9*	6	11	7
CCC(=O)Nc1cc(NC(=O)CSc2ncc(-c3ccc(F)cc3)n2Cc2ccco2)ccc1C	69*	55*	0.95	7	8	8
CC(=O)NC12CC3CC(C)(C1)CC(NC(C)=O)(C3)C2	-2	-13	1	1	-7	-10
O=C(CC(Nc1ccc(F)cc1)C(=O)O)c1ccccc1 (stereo not given)	42	62*	0.16	6	9	4
CCOc1cccc2cc(-c3nnc(-c4ccccc4)o3)c(=O)oc12	16	38	-0.09	2	-1	2
CCN(CC)C(=O)Oc1ccc2c(=O)c(-c3ccccc3)coc2c1	8	82*	-0.27	5	6	-4
Cn1c(SCc2ccccc2)nnc1-c1ccncc1	1	-10	-0.81	5	8	-1
CCCn1c(SCc2cc(=O)oc3ccc4ccccc4c23)n[nH]c1=O	-9	-11	1.9	6	5	-3
CN(C)S(=O)(=O)c1ccc(C(=O)NCCOc2ccccc2)cc1	56*	38	-0.27	2	0	3
Cc1cccc(-n2ncc3c(NCc4ccccn4)ncnc32)c1	24	29	0.45	5	7	3
CN(C)S(=O)(=O)c1cccc(C(=O)Nc2ccc(Cl)cn2)c1	65*	18	-0.92	0	2	-1
Cc1cc(C)c(S(=O)(=O)N2CCN(c3nc4c(c(=O)n(C)c(=O)n4C)n3C)CC2)c(C)c1	26	24	0.44	-2	1	4
CCNC(=O)NC(=O)COC(=O)c1ccccc1SCC(=O)NC(=O)NCC	69*	31	-0.59	1	6	6
CCCOc1ccc(C(=O)Nc2ccc(N(C)C)cc2)cc1	30	56*	1.6	2	6	-9
Cc1ccc(-n2c(SCC(=O)Nc3ccc4c(c3)OCCO4)nnc2-c2ccco2)cc1	-10	-15	0.63	11	10	5
CC(=O)NC1C(=O)N=C(SCc2ccccc2)NC1=O (stereo not given)	.	.	0.73	.	.	.
CCC(C)N1CC(O)=C(c2nc3ccccc3[nH]2)C1=N (stereo not given)	43	15	-0.02	5	11	-10
COc1ccc(Nc2ncnc3c2cnn3-c2ccccc2)cc1OC	14	-6	-1.1	6	7	6
CCSc1nnc(NC(=O)c2ccccn2)s1	-55	-15	2.8	4	5	1
COC(=O)c1c(-c2ccncc2)csc1NC(=O)c1ccoc1C	64*	48	-0.1	16	0	-2
O=C1c2ccccc2-c2onc3ccc(NCCCn4ccnc4)c1c23	28	11	0.59	4	10	38*
COc1ccc(-c2nc(C#N)c(NCc3ccc(C)cc3)o2)cc1OC	4	-1	0.27	-4	-2	-7
SMILES	SF-1 act	RORA act	WNV NS2B-NS3 inh	ROCK2 inh	PKA inh	JNK3 inh
CC(=O)NCCc1ccc(S(=O)(=O)Nc2cccnc2)cc1	3	2	0.5	7	10	-5
COc1ccc(C2C(C(=O)NCC3CCCO3)c3cc(OC)c(OC)cc3C(=O)N2C)cc1OC (stereo not given)	-9	-11	-0.24	.	8	.
CCCc1nc2c(sc3nc4c(cc32)COC(C)(C)C4)c(=O)n1Cc1ccco1	-30	-1	-1	-10	-8	0
COc1ccc2oc(C(=O)C3CC3)c(NC(=O)CCCN3C(=O)c4ccccc4C3=O)c2c1	8	-2	-0.19	2	-6	6
Nn1c(SCC(=O)Nc2ccc(F)c(F)c2)nnc1C1CCCCC1	-8	16	-2.3	0	-15	4
O=S(=O)(c1ccc2c(c1)OCCO2)N1CCC(n2cnc3cc(F)ccc32)CC1	-13	-10	-0.68	6	11	25*
Cc1nc2c(sc3nc4c(cc32)COC(C)(C)C4)c(=O)n1CC(=O)NCc1ccco1	134*	101*	0.58	.	-4	.
Cc1cc2c(cc(C(=O)OCC(=O)NCc3cccs3)n2C(C)C)o1	12	57*	0.39	4	10	-1
COc1cc2ccccc2cc1C(=O)Nc1cccnc1	50*	77*	1	0	-4	1
O=C(CCn1c(=S)[nH]c2ccccc2c1=O)N1CCN(c2ccccn2)CC1	14	2	-0.9	.	7	.
COC(=O)c1c(NC(=O)c2ccc(C)o2)sc2c1CCCCC2	52*	34	0.17	4	13	5
COC(=O)c1ccc(CSc2ccc3nnc(-c4cccc(F)c4)n3n2)o1	-12	8	-0.2	4	6	-2
COC(=O)c1ccc(/C(O)=C(\C#N)c2nc3ccccc3s2)cc1	84*	19	1.1	2	8	-6
O=C(NCc1cccs1)c1cc2c(s1)-c1ccccc1OC2	36	53*	0.53	13	0	-3
CCc1nc(-c2ccc(-c3ccc(OC)cc3)nc2OC)no1	10	7	-1.1	.	0	.
COc1cc2ccccc2cc1C(=O)Nc1ccc(N2CCN(C)CC2)cc1	36	59*	-1.1	9	12	-15
COC(=O)CSc1nc(-c2cccs2)ccc1C#N	83*	60*	0.7	3	1	5
Cn1c(SCc2ccccc2)nnc1-c1cccs1	57*	50*	-0.58	3	3	5
Clc1ccc2oc(-c3ccccn3)nc2c1	59*	34	-1.2	-4	6	-1
Cc1cc(N)n2ncc(-c3ccccc3)c2n1	75*	88*	0.37	.	10	.
CCOc1ccc(NC(=O)CN2CCN(CC(=O)Nc3ccc(C(=O)OC)cc3)CC2)cc1	10	-18	0.42	4	4	3
CCNC(=O)NC(=O)CSc1ccc(NC(C)=O)cc1	-6	-5	-1.6	1	-1	0
COc1cc(SC)ccc1C(=O)Nc1ccc2c(c1)CCN2S(C)(=O)=O	5	40	0.0023	0	3	-3
O=C(NCCCN1CCOCC1)c1cc(-c2cccs2)on1	32	42	1.3	6	3	3
O=C(Nc1ccc2c(c1)OCO2)c1cccc(F)c1	21	52*	-1	-1	-4	6
N#C/C(C(=O)c1ccccc1)=C1/CCCCCN1	61*	35	-0.47	3	8	9
c1ccc(-n2ncc3c(NCCN4CCCCC4)ncnc32)cc1	69*	40	0.39	9	13	4
COc1ccccc1-c1nc(-c2ccc(C)nc2OC)no1	74*	39	-1	1	-1	-15
